Laboratory results: ChEMBL document CHEMBL1153198, “Design, synthesis and prostate cancer cell-based studies of analogs of the Rho/MKL1 transcriptional pathway inhibitor, CCG-1423” (Bioorg Med Chem Lett, 2010)

What follows are compounds tested on PC-3 (assay: Antiinvasive activity in human PC3 cells at 10 uM by Matrigel cell invasion assay). Settings: not given.
Type: functional
Outline: (§1)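 PC-3 cells (2 × 10^5) were seeded in low-serum DMEM (0.5% FBS) in the upper chamber of 24-well Matrigel inserts, with compound or DMSO. The lower well held the same 0.5% FBS medium, and cells were incubated 24 h at 37 °C in 5% CO2. Inserts were methanol-fixed, stained with 0.5% crystal violet, and non-invaded cells were wiped off. Stain was extracted in 20% acetic acid and read at 595 nm.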

| SMILES | inhibition (INH) [%] |
| --- | --- |
| O=C(NCCC(=O)N1CCc2cc(Cl)ccc21)c1cc(C(F)(F)F)cc(C(F)(F)F)c1 | 0 |
| O=C(CCNCc1cc(C(F)(F)F)cc(C(F)(F)F)c1)Nc1ccc(Cl)cc1 | 47 |

These compounds were tested on PC-3 (assay: Cytotoxicity against human PC3 cells assessed as inhibition of mitochondrial metabolism at 10 uM by WST-1 assay). Settings: not given.
Type: functional

| SMILES | inhibition at 10 µM [%] |
| --- | --- |
| O=C(CONC(=O)c1cc(C(F)(F)F)cc(C(F)(F)F)c1)Nc1ccccc1 | 0 |
| O=C(c1cc(C(F)(F)F)cc(C(F)(F)F)c1)N1CCC(Nc2ccc(Cl)cc2)CC1 | 19 |
| O=C(CONC(=O)c1ccc(C(F)(F)F)cc1)Nc1ccc(Cl)cc1 | 0 |
| O=C(CONC(=O)c1cccc(C(F)(F)F)c1)Nc1ccc(Cl)cc1 | 0 |
| O=C(Nc1cc(C(F)(F)F)cc(C(F)(F)F)c1)C1CCN(C(=O)c2ccc(Cl)cc2)CC1 | 10 |

The compounds below were run against Transforming protein RhoA/Rho-related GTP-binding protein RhoC (Homo sapiens, UniProt P61586+P08134) (assay: Inhibition of RhoA/C-mediated transcriptional response in human PC3 cells by serum response factor-luciferase reporter gene assay). Settings: pc-3.
Type: cell-based

| SMILES | IC50 [µM] |
| --- | --- |
| O=C(CONC(=O)c1cc(C(F)(F)F)cc(C(F)(F)F)c1)Nc1ccc(Cl)cc1 | 4.7 |
| O=C(NCc1csc(-c2ccc(Cl)cc2)n1)c1cc(C(F)(F)F)cc(C(F)(F)F)c1 | 4.1 |
| O=C(Nc1ccc(Cl)cc1)c1cccc(NC(=O)c2cc(C(F)(F)F)cc(C(F)(F)F)c2)c1 | 1.7 |
| O=C(CONC(=O)c1ccccc1)Nc1ccc(Cl)cc1 | > 100 |
| O=C(CONC(=O)c1cc(C(F)(F)F)cc(C(F)(F)F)c1)Nc1ccccc1 | 36 |
| O=C(c1cc(C(F)(F)F)cc(C(F)(F)F)c1)N1CCC(Nc2ccc(Cl)cc2)CC1 | 10.8 |
| O=C(CCc1cn(-c2cc(C(F)(F)F)cc(C(F)(F)F)c2)nn1)Nc1ccc(Cl)cc1 | > 100 |
| O=C(Nc1ccc(Cl)cc1)C1CCN(C(=O)c2cc(C(F)(F)F)cc(C(F)(F)F)c2)CC1 | 16 |
| O=C(NCCC(=O)N1CCc2cc(Cl)ccc21)c1cc(C(F)(F)F)cc(C(F)(F)F)c1 | 13 |
| O=C(Nc1ccc(Cl)cc1)c1ccc(NC(=O)c2cc(C(F)(F)F)cc(C(F)(F)F)c2)cc1 | > 100 |
| O=C(CCCCNC(=O)c1cc(C(F)(F)F)cc(C(F)(F)F)c1)Nc1ccc(Cl)cc1 | > 100 |
| O=C(CONC(=O)c1ccc(C(F)(F)F)cc1)Nc1ccc(Cl)cc1 | 29 |
| CN(C(=O)CCNC(=O)c1cc(C(F)(F)F)cc(C(F)(F)F)c1)c1ccc(Cl)cc1 | > 100 |
| O=C(CCNC(=O)c1cc(C(F)(F)F)cc(C(F)(F)F)c1)Nc1ccc(Cl)cc1 | 38 |
| O=C(c1cc(C(F)(F)F)cc(C(F)(F)F)c1)N1CCC(=O)N(c2ccc(Cl)cc2)CC1 | > 100 |
| O=C(CCCNC(=O)c1cc(C(F)(F)F)cc(C(F)(F)F)c1)Nc1ccc(Cl)cc1 | 21 |
| O=C(Nc1ccc(Cl)cc1)C1CCCN1C(=O)c1cc(C(F)(F)F)cc(C(F)(F)F)c1 (centres undefined) | 69 |

| SMILES | IC50 [µM] |
| --- | --- |
| O=C(CCNC(=O)c1cc(C(F)(F)F)cc(C(F)(F)F)c1)NCc1ccc(Cl)cc1 | > 100 |
| O=C(CC1CC(c2cc(C(F)(F)F)cc(C(F)(F)F)c2)=NO1)Nc1ccc(Cl)cc1 (centres undefined) | 4.2 |
| FC(F)(F)c1cc(CNCCCNc2ccc(Cl)cc2)cc(C(F)(F)F)c1 | 9.1 |
| O=C(Nc1ccccc1C(=O)Nc1ccc(Cl)cc1)c1cc(C(F)(F)F)cc(C(F)(F)F)c1 | > 100 |
| O=C(CC1CCCCN1C(=O)c1cc(C(F)(F)F)cc(C(F)(F)F)c1)Nc1ccc(Cl)cc1 (centres undefined) | 9.5 |
| O=C(CCNCc1cc(C(F)(F)F)cc(C(F)(F)F)c1)Nc1ccc(Cl)cc1 | 8.1 |
| O=C(NCCc1cn(-c2ccc(Cl)cc2)nn1)c1cc(C(F)(F)F)cc(C(F)(F)F)c1 | > 100 |
| O=C(N[C@@H]1CCC[C@@H]1C(=O)Nc1ccc(Cl)cc1)c1cc(C(F)(F)F)cc(C(F)(F)F)c1 | > 100 |
| O=C(CONC(=O)c1cccc(C(F)(F)F)c1)Nc1ccc(Cl)cc1 | 27 |
| O=C(NCCCNc1ccc(Cl)cc1)c1cc(C(F)(F)F)cc(C(F)(F)F)c1 | 5.1 |
| O=C(CONC(=O)c1cc(C(F)(F)F)cc(C(F)(F)F)c1)Nc1cccc(Cl)c1 | 5.9 |
| O=C(CNC(=O)c1cc(C(F)(F)F)cc(C(F)(F)F)c1)Nc1ccc(Cl)cc1 | 33 |
| O=C(Nc1cc(C(F)(F)F)cc(C(F)(F)F)c1)C1CCN(C(=O)c2ccc(Cl)cc2)CC1 | 10 |
| O=C(CONC(=O)c1ccc(Cl)cc1)Nc1cc(C(F)(F)F)cc(C(F)(F)F)c1 | 8.6 |
| O=C(Nc1ccc(Cl)cc1)C1CCN(C(=O)c2cc(C(F)(F)F)cc(C(F)(F)F)c2)C1 (centres undefined) | 16.3 |
| O=C(NCCCOc1ccc(Cl)cc1)c1cc(C(F)(F)F)cc(C(F)(F)F)c1 | 8.9 |

The compounds below were run on PC-3 (assay: Cytotoxicity against human PC3 cells assessed as inhibition of mitochondrial metabolism at 100 uM by WST-1 assay). Settings: not given.
Type: functional

| SMILES | inhibition at 100 µM [%] |
| --- | --- |
| O=C(CONC(=O)c1cc(C(F)(F)F)cc(C(F)(F)F)c1)Nc1ccccc1 | 37 |
| O=C(c1cc(C(F)(F)F)cc(C(F)(F)F)c1)N1CCC(Nc2ccc(Cl)cc2)CC1 | 0 |
| O=C(CONC(=O)c1ccc(C(F)(F)F)cc1)Nc1ccc(Cl)cc1 | 56 |
| O=C(CCNC(=O)c1cc(C(F)(F)F)cc(C(F)(F)F)c1)Nc1ccc(Cl)cc1 | 10 |
| O=C(CC1CC(c2cc(C(F)(F)F)cc(C(F)(F)F)c2)=NO1)Nc1ccc(Cl)cc1 (centres undefined) | 38 |
| O=C(CC1CCCCN1C(=O)c1cc(C(F)(F)F)cc(C(F)(F)F)c1)Nc1ccc(Cl)cc1 (centres undefined) | 14 |
| O=C(CONC(=O)c1cccc(C(F)(F)F)c1)Nc1ccc(Cl)cc1 | 58 |
| O=C(Nc1cc(C(F)(F)F)cc(C(F)(F)F)c1)C1CCN(C(=O)c2ccc(Cl)cc2)CC1 | 88 |
| O=C(Nc1ccc(Cl)cc1)C1CCN(C(=O)c2cc(C(F)(F)F)cc(C(F)(F)F)c2)C1 (centres undefined) | 67 |

These compounds were tested on PC-3 (assay: Antiinvasive activity in human PC3 cells at 100 uM by Matrigel cell invasion assay). Settings: not given.
Type: functional
Outline: as §1

| SMILES | inhibition at 100 µM [%] |
| --- | --- |
| O=C(NCCC(=O)N1CCc2cc(Cl)ccc21)c1cc(C(F)(F)F)cc(C(F)(F)F)c1 | 0 |
| O=C(Nc1ccc(Cl)cc1)c1ccc(NC(=O)c2cc(C(F)(F)F)cc(C(F)(F)F)c2)cc1 | 0 |
| O=C(Nc1ccc(Cl)cc1)C1CCCN1C(=O)c1cc(C(F)(F)F)cc(C(F)(F)F)c1 (centres undefined) | 78 |
| FC(F)(F)c1cc(CNCCCNc2ccc(Cl)cc2)cc(C(F)(F)F)c1 | 86 |
| O=C(NCCCOc1ccc(Cl)cc1)c1cc(C(F)(F)F)cc(C(F)(F)F)c1 | 26 |
